According to ChEMBL document CHEMBL4321861, “An Underlying Mechanism of Dual Wnt Inhibition and AMPK Activation: Mitochondrial Uncouplers Masquerading as Wnt Inhibitors” (J Med Chem, 2019):
Activity calls are given as the source filed them. No cut-off for these calls is given here.

Experiments:
[1] = target: T1, AMP-activated protein kinase, AMPK (Homo sapiens) (UniProt P54646+O43741+P54619+Q9UGJ0+Q9Y478+Q13131+Q9UGI9); assay: Activation of AMPK in human LS174T cells assessed as […] phosphorylation at S79 residue at 3 uM measured within 15 mins by Western blot analysis; type: cell-based
In short: (§1)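 Cells lysed in 50 mM HEPES, 100 mM NaCl, 2 mM EDTA, 1% glycerol, 50 mM NaF, 1 mM Na3VO4, 1% Triton X-100 with protease inhibitors. Western blot probed for total and phospho-AMPK and total and phospho-ACC, with actin loading control. Compounds given in DMSO. At least three independent repeats.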

DLD-1 [2] = assay: Induction of mitochondrial dysfunction in human DLD1 cells assessed as reduction in mitochondrial ATP production at 3 uM by Seahorse XF real-time assay; details: Mitochondria
In short: (§2)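 About 3×10^4 cells seeded per well in XF96 plates. Next day medium switched to Seahorse XF medium with 25 mM glucose and 1 mM pyruvate. Compound given at 3 μM in DMSO; FCCP 1 μM as reference. Mitochondrial and glycolytic ATP production rates measured by XF Real-Time ATP Rate Assay.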

LS174T [3] = assay: Induction of mitochondrial dysfunction in human LS174T cells assessed as reduction in mitochondrial ATP production at 3 uM by Seahorse XF real-time assay; details: Mitochondria; in short: as §2
DLD-1 [4] = assay: Uncoupling of mitochondrial oxidative phosphorylation in human DLD1 cells at 3 uM in presence of oligomycin A by seahorse XFe96 analyser based assay; details: Mitochondria
In short: (§3)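 DLD-1 cells, about 3×10^4 per XF96 well, in XF medium with 25 mM glucose and 1 mM pyruvate. Mito stress sequence: oligomycin A 1 μM, then test compound 3 μM in DMSO in place of FCCP (FCCP 1 μM as control), then rotenone/antimycin A 1 μM each. Oxygen consumption rate recorded.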

LS174T [5] = assay: Inhibition of LiCl-induced Wnt signaling in human LS174T cells assessed as reduction in beta-catenin accumulation; type: cell-based
DLD-1 [6] = assay: Induction of mitochondrial dysfunction in human DLD1 cells assessed as increase in glycolytic ATP production at 3 uM by Seahorse XF real-time assay; details: Mitochondria; in short: as §2
[7] = target: T1, AMP-activated protein kinase, AMPK (Homo sapiens); assay: Activation of AMPK in human LS174T cells assessed as increase in AMPK phosphorylation at T172 residue at 3 uM measured within 15 mins by Western blot analysis; type: cell-based; in short: as §1
DLD-1 [8] = assay: Induction of mitochondrial membrane potential disruption in human DLD1 cells measured after 2 hrs by TMRM staining based fluorescence microscopic analysis; details: Mitochondria
In short: (§4)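 Cells grown one day in 24-well plates: DLD-1 in DMEM + 10% serum, LS174T in RPMI1640 + 5% serum. Treated 2 h with compound in DMSO or DMSO, then stained with 100 nM TMRM for 15 min. Rinsed once with PBS and imaged by fluorescence microscopy at 568 nm.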

Liver [9] = assay: Uncoupling of mitochondrial oxidative phosphorylation in mouse liver mitochondria assessed as increase in oxygen consumption rate in presence of oligomycin A by seahorse XFe96 analyser based assay
In short: (§5)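 Mouse liver mitochondria isolated by differential centrifugation in mannitol/sucrose/HEPES/EGTA buffer, pH 7.2. Loaded at 6 μg/well in KCl/HEPES/MgCl2/KH2PO4 respiration buffer, pH 7.2, at 37 °C. OCR measured on XFe96.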

DLD-1 [10] = assay: Uncoupling of mitochondrial oxidative phosphorylation in human DLD1 cells assessed as increase in oxygen consumption rate at 3 uM in presence of oligomycin A by seahorse XFe96 analyser based assay; details: Mitochondria; in short: as §3
LS174T [11] = assay: Induction of mitochondrial membrane potential disruption in human LS174T cells measured after 2 hrs by TMRM staining based fluorescence microscopic analysis; details: Mitochondria; in short: as §4
LS174T [12] = assay: Induction of mitochondrial dysfunction in human LS174T cells assessed as increase in glycolytic ATP production at 3 uM by Seahorse XF real-time assay; details: Mitochondria; in short: as §2
Liver [13] = assay: Uncoupling of mitochondrial oxidative phosphorylation in mouse liver mitochondria assessed as increase in oxygen consumption rate at 1 to 5 uM in presence of oligomycin A by seahorse XFe96 analyser based assay; in short: as §5
[14] = target: T1, AMP-activated protein kinase, AMPK (Homo sapiens); assay: Activation of AMPK (unknown origin) assessed as increase in AMPK phosphorylation at T172 residue at 3 uM by Western blot analysis; type: protein-complex assay; in short: as §1
[15] = target: T1, AMP-activated protein kinase, AMPK (Homo sapiens); assay: Activation of AMPK (unknown origin) assessed as […] phosphorylation at S79 residue at 3 uM by Western blot analysis; type: protein-complex assay; in short: as §1
HEK293 [16] = assay: Inhibition of LiCl-activated Wnt signaling in HEK293 cells at 3 uM by TOPFlash reporter gene assay; type: cell-based; details: Homo sapiens
In short: (§6)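 Stable HEK293T Super 8xTOPFlash reporter line (pGL4.83 backbone, puromycin-selected), stimulated with 25 mM LiCl to stabilize β-catenin. Treated with compound in DMSO or DMSO. Luciferase read in 96- or 24-well format. AMPK inhibitor compound C used at 5 μM where applied. At least three independent repeats.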

LS174T [17] = assay: Inhibition of glucose metabolism in human LS174T cells assessed as reduction in ATP level at 10 mM by luminescence assay; type: functional, cell-based
HEK293 [18] = assay: Inhibition of LiCl-activated Wnt signaling in HEK293 cells at […] by TOPFlash reporter gene assay; type: cell-based; details: Homo sapiens
In short: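 Stable HEK293T line carrying Super 8xTOPFlash subcloned into pGL4.83 (hRlucP/Puro), selected with puromycin; Wnt signaling activated with 25 mM LiCl, compound added in DMSO (DMSO control); luciferase reporter readout. At least three independent repeats.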

[19] = target: T1, AMP-activated protein kinase, AMPK (Homo sapiens); assay: Activation of AMPK in human LS174T cells assessed as […] phosphorylation at S79 residue by Western blot analysis; type: cell-based; in short: as §1
HEK293 [20] = assay: Inhibition of LiCl-activated Wnt signaling in HEK293 cells by TOPFlash reporter gene assay; type: cell-based; details: Homo sapiens; in short: as §6
[21] = target: T1, AMP-activated protein kinase, AMPK (Homo sapiens); assay: Activation of AMPK in human LS174T cells assessed as increase in AMPK phosphorylation at T172 residue by Western blot analysis; type: cell-based; in short: as §1
DLD-1 [22] = assay: Inhibition of mitochondrial oxidative phosphorylation in human DLD1 cells assessed as reduction in oxygen consumption rate by seahorse XFe96 analyser based assay; details: Mitochondria
In short: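 DLD-1 cells, ~3×10^4 per well, seeded a day ahead; medium switched to Seahorse XF modified medium with 25 mM glucose and 1 mM pyruvate. Mitochondrial stress test: 1 μM oligomycin A, test compound in DMSO in place of FCCP, then 1.0 μM rotenone plus 1.0 μM antimycin A. OCR recorded; ATP production rate by real-time ATP rate assay.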

HEK293 [23] = assay: Inhibition of LiCl-activated Wnt signaling in HEK293 cells at 10 uM by TOPFlash reporter gene assay; type: cell-based; details: Homo sapiens; in short: as §6

Cc1cc([N+](=O)[O-])ccc1NS(=O)(=O)c1cc(Cl)ccc1Cl
Activity [1]: Active | Activity (DLD-1 [2]): Active | Activity (LS174T [3]): Active | Activity (DLD-1 [4]): Active | inhibition (LS174T [5]): Active | Activity (DLD-1 [6]): Active | Activity [7]: Active | Activity (DLD-1 [8]): Active | Activity (Liver [9]): Dose-dependent effect | Activity (DLD-1 [10]): Active | Activity (LS174T [11]): Active | Activity (LS174T [12]): Active

Cc1cc([N+](=O)[O-])ccc1N(C)S(=O)(=O)c1cc(Cl)ccc1Cl
Activity (Liver [13]): inactive | Activity [14]: inactive | Activity [15]: inactive | inhibition (HEK293 [16]): inactive

OC[C@H]1OC(O)C[C@@H](O)[C@@H]1O (stereo partly drawn)
inhibition (LS174T [17]): Active | inhibition (HEK293 [18]): Active

O=C1[C@H](Cc2ccc(O)cc2)N2C(=O)CCN(C(=O)NCc3ccccc3)[C@H]2CN1Cc1cccc2ccccc12
Activity [19]: inactive | inhibition (HEK293 [20]): Active | Activity [21]: inactive

C=C(C)[C@H]1Cc2c(ccc3c2O[C@@H]2COc4cc(OC)c(OC)cc4[C@@H]2C3=O)O1
inhibition (DLD-1 [22]): Active

N#Cc1c(O)c2c(-c3ccc(-c4ccccc4O)cc3)csc2[nH]c1=O
inhibition (HEK293 [23]): inactive
